SENP8 block-1 – inhibitors of human SENP8 protease | Q96LD8 | inhibition, % at 20 µM | recombinant SENP8, Nedd8 substrate fluorescence | 360,000 compounds, 0.64% hits; in the data active = inhibition mostly above about 40%, no sharp cut-off; inactive = mostly below about 27%
UBC13 inh – blocks human UBC13 polyubiquitin chain formation | P61088 | TR-FRET | inhibition, % at 20 µM | 330,000 compounds, 0.47% hits; in the data active = inhibition above about 45%, passing the limit was not always enough
SENP7 inh – blocks the human protease SENP7; Q9BQF6; recombinant SENP7, Z-RLRGG-aminoluciferin luminescence, 40 min; 330,000 compounds, 1.5% hits; inhibition, % at 5 µM;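 active = inhibition above about 50% at the single test dose, limit read from the data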
Apaf-1 inh – inhibitors of human Apaf-1 apoptosome; AID 489030; 330,000 compounds, 0.71% hits; reconstituted apoptosome caspase-3 activity, DEVD-Rh110 fluorescence; inhibition, % at 20 µM; active = inhibition of at least 40% at 20 µM
Target sequence (O14727 whole entry, looked up): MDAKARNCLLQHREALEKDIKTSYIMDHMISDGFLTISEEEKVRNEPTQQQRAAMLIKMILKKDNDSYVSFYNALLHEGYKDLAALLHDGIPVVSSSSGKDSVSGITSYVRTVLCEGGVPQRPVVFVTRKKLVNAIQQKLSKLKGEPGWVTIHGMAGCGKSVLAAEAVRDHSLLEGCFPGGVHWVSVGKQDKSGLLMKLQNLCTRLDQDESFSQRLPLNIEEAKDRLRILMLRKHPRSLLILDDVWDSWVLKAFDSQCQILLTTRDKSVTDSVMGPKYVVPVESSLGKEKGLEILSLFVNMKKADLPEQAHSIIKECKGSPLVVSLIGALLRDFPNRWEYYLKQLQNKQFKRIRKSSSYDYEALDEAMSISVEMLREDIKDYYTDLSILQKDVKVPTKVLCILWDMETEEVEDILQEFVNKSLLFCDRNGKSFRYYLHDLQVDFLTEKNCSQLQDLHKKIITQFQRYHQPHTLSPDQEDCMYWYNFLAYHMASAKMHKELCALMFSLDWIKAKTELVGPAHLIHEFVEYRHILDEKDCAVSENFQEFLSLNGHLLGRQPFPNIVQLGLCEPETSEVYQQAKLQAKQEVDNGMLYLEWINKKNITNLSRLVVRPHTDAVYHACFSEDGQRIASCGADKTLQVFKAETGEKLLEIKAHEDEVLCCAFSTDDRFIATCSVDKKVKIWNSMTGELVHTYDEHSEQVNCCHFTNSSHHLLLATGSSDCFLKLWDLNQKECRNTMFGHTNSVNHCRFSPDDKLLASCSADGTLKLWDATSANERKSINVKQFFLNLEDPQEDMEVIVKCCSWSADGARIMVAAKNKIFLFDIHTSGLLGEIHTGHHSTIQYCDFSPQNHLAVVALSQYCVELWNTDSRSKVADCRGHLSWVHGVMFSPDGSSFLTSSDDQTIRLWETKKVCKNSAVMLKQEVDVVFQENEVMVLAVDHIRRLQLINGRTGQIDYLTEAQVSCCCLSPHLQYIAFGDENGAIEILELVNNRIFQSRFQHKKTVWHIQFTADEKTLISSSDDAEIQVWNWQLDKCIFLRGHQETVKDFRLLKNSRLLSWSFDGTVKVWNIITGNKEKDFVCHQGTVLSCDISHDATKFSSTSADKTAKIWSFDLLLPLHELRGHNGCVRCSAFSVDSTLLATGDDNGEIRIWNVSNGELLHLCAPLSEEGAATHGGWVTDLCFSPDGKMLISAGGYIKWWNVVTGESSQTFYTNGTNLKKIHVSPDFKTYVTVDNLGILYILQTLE
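System: Apoptosome proteins | Medium: Hepes pH 7.5 with detergent and BSA | Also added: Cytochrome c trigger plus (Z-DEVD)2-Rh110 caspase-3 substrate | Incubation: 30 min compound preincubation, 50 min activation, room temperature | Detection: Rhodamine 110 fluorescence at Ex 480/Em 540 nm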
SENP6 block – blocks the human protease SENP6 | Q9GZR1 | Recombinant SENP6 catalytic domain, aminoluciferin luminescence | inhibition, % at 10 µM | 330,000 compounds, 1.8% hits | AID 2599;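 active = inhibition above about 50% at the single tested dose, limit read from the data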
SENP8 block-2 – SENP8 protease inhibition. Q96LD8. purified SENP8, Z-RLRGG-aminoluciferin cleavage, luminescence. inhibition, % at 10 µM. 330,000 compounds, 1.2% hits; in the data active = inhibition above about 50%
Casp3 counter – inhibits human caspase-3 in UBC13 counter-screen. inhibition, % at 20 µM. shares compounds with UBC13 inh. 1,400 compounds, 4% hits. Recombinant caspase-3, Caspase-Glo 3/7 luminescence, 60 min;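 active = mean inhibition across replicates above about 26%, limit read from the data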
UBC13 conf – confirmation of human UBC13 polyubiquitin inhibitors; inhibition, % at 10 µM; shares compounds with UBC13 inh; UBC13 polyubiquitination, TR-FRET, biochemical; 1,400 compounds, 68% hits; in the data active = inhibition above about 45%
Apaf-1 inh conf2 – Apaf-1 inhibition, single-dose confirmed; shares compounds with Apaf-1 inh; reconstituted apoptosome, caspase-3 DEVD-Rh110 fluorescence; inhibition, % at 20 µM; 1,800 compounds, 25% hits;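 active = mean inhibition of at least 40% at 20 µM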
Rh110 quench – interferes with Rh110 fluorescence, flagging false Apaf-1 inhibitors; activation (fluorescence interference), % at 20 µM; shares compounds with Apaf-1 inh; 1,800 tested, under 10 active; Rh110 fluorescence interference, quenched caspase reaction;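 active = signal rise of 40% or more at 20 µM, treated as a fluorescence artifact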
A number is an active result; . = inactive; / = no result given. An excerpt weighted towards active compounds, which were near 3% of everything screened.

SMILES	SENP8 block-1	UBC13 inh	SENP7 inh	Apaf-1 inh	SENP6 block	SENP8 block-2	Casp3 counter	UBC13 conf	Apaf-1 inh conf2	Rh110 quench
CCCCN1C(=N)N([C@@H](CCC)CN2CCC[C@H]2CN2C(N)=NC[C@@H]2Cc2ccccc2)C[C@H]1[C@H](C)CC	.	.	.	.	.	.	/	/	/	/
Cc1noc(/C=C/c2cccs2)c1S(=O)(=O)N1CCC(C(=O)NCCCN2CCC(C)CC2)CC1	.	49.2	.	40.0	.	.	.	.	.	.
COc1cccc(N=Nc2c(=O)[nH]n3c(=O)c4c([nH]c23)CCC4)c1	.	.	.	.	.	.	/	/	/	/
Cc1ccc(/C=C/c2onc(C)c2S(=O)(=O)N2CCC(C(=O)N3CCN(C)CC3)CC2)cc1	.	.	.	45.4	.	.	/	/	.	.
CCCCOc1ccc(C(=O)NNC(=O)c2cnccn2)cc1OC	.	64	.	.	.	.	.	.	/	/
CCCCCCCCN1C(=O)[C@H](CC(=O)NCc2cccc(C(F)(F)F)c2)C[C@@]2(C(=O)OC)CC(C)(C)CC=C12	.	/	/	/	/	/	/	/	/	/
Nc1ccc(C23CC4CC(CC(CO)(C4)C2)C3)cc1	.	.	.	.	.	.	/	/	/	/
CSCCC(NC(=O)OCc1ccccc1)NC(=O)OCc1ccccc1	.	/	/	/	/	/	/	/	/	/
CC[C@@H](C)[C@@H]1CN([C@@H](CN2CCC[C@H]2CN2C(N)=NC[C@H]2CC(C)C)C(C)C)C(=N)N1CCc1ccc(Cl)c(Cl)c1	.	73	.	63	.	.	.	86	.	.
COC(=O)C1=C(C)NC(C)=C(C(=O)OC)C1c1ccc2ccccc2n1	.	.	.	.	.	.	/	/	/	/
CCc1nc(N2CCN(C(=O)CCl)CC2)c2c3c(sc2n1)CC(C)CC3 (centres undefined)	.	.	.	.	.	.	/	/	/	/
O=C(NC1CCCCC1)C1c2ccccc2OCC(=O)N1Cc1ccc2c(c1)OCO2 (centres undefined)	.	/	/	/	/	/	/	/	/	/
O=C(COc1ccc(Cl)cc1)N1CCN(S(=O)(=O)c2cc(F)ccc2F)CC1	.	/	/	/	/	/	/	/	/	/
Oc1ccc(NC(=S)N=Nc2c(O)[nH]c3ccccc23)cc1	.	92.0	.	.	.	.	.	103.0	/	/
COc1ccc(N2CCN(C(=O)c3ccc(COc4ccc5c(C)cc(=O)oc5c4)cc3)CC2)cc1	.	.	.	57.7	.	.	/	/	.	.
CCCCN(CC)S(=O)(=O)c1ccc(C(=O)N(CCCN(C)C)c2nc3cc(C)cc(C)c3s2)cc1	.	80.0	.	47.1	.	.	.	102.2	.	.
O=C1CN(C(=O)COC(=O)c2cccs2)c2ccccc2N1	.	.	.	.	.	.	/	/	/	/
Cc1c(C(=O)Nc2ccc(S(=O)(=O)N(C)C3CCN(C)CC3)cc2)oc2ccccc12	.	56	.	53	.	.	.	.	.	.
CC[C@@H](C)[C@@H]1CN([C@@H](CN2CCC[C@H]2CN2C(N)=NC[C@H]2C(C)C)C(C)C)C(=N)N1CCc1ccc(Cl)c(Cl)c1	.	75.0	.	51.0	.	.	.	61.3	.	.
COC(=O)C1=C(C)N(Cc2ccccc2)C(=NCc2cc(OC)c(OC)c(OC)c2)N[C@H]1CCc1ccccc1	.	47	.	48	.	.	.	.	.	.
CC(C)C[C@@H]1CN=C(N)N1C[C@@H]1CCCN1C[C@@H](C(C)C)N1C[C@@H](Cc2ccccc2)N(CCCC2CCCC2)C1=N	.	78	.	55	.	.	.	76	.	.

Source: PubChem (Sanford-Burnham Center for Chemical Genomics)
